Most compounds without a hit are left out; they make up all but 2.5% or so of the library.
NPY2 pot ag – potentiators or agonists of human neuropeptide Y receptor Y2 | 220,000 compounds, 0.45% hits | P49146 | AID 1359 | cells expressing NPY-Y2, potentiator/agonist read-out | activation, % at 3.6 µM; in the data active = activation above about 27%;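 note: cells stimulated with NPY near EC25 plus isoproterenol at EC100; 0% = vehicle plus submaximal agonist and 100% = vehicle plus saturating agonist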
Target sequence (P49146 whole entry, looked up): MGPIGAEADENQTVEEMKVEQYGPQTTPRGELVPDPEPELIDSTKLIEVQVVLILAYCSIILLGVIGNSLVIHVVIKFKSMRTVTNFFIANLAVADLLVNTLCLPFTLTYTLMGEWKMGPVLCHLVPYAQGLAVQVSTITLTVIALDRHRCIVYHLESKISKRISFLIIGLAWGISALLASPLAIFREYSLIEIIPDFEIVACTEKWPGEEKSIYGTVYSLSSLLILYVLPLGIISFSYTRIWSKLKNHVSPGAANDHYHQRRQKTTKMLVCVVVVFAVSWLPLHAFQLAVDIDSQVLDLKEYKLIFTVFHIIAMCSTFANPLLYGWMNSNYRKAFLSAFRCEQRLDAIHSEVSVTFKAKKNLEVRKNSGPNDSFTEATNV
INS promoter inh – TRM-6 insulin promoter activity inhibition. TRM-6 cells, insulin promoter-eGFP reporter, imaging; reporter expression induced with tamoxifen. 130,000 compounds, 0.9% hits. inhibition, % at 2 µM;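 active = inhibition above the mean plus 3 SD, with well images judged a real hit on visual review, cut at about 60% in these data, passing the limit was not always enough; inconclusive = inhibition over the cutoff but images rejected on review; inactive = inhibition not above the cutoff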
Insulin prom up – MIN6 insulin promoter up-regulation | z-score at 5 µM | MIN6 insulin promoter-GFP reporter, high-content imaging; hits give high values | 190,000 compounds, 0.3% hits | AID 1625;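 active = z-score above 3 at 5 µM with at least 500 cells counted in the well; inconclusive = wells under 500 cells, flagged as cytotoxic or low count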
NPY Y2 blocker – NPY-Y2 (human) receptor antagonism; P49146; NPY-Y2 expressing cells, antagonist mode; inhibition, % at 2.7 µM; 140,000 compounds, 0.99% hits; in the data active = inhibition above about 17%;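 note: 0% = vehicle with agonist challenge and 100% = reference antagonist with challenge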
NPY-Y1 antag – blocks the human neuropeptide Y Y1 receptor. P25929. HEK293-CNG Y1 cells, membrane potential fluorescence; NPY at EC95, then isoproterenol. inhibition, % at 3.6 µM. 200,000 compounds, 1% hits;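 active = inhibition above the campaign mean inhibition of all tested compounds plus 3 SD, cut at about 20% in these data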;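 note: 0% = DMSO wells given NPY plus isoproterenol and 100% = isoproterenol alone without NPY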
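Material: HEK293 cells with Y1 receptor plus CNG channel; times: compound incubation 1 h at room temperature, readout 45 min post-stimulation; signal: fluorescence, membrane potential probe; read-out basis: fluorescence ratio normalized to % inhibition between controls; benchmarks: full-block control isoproterenol-only wells, zero-block control NPY plus isoproterenol wells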
NPY-Y1 PAM-ag – potentiators or agonists of human neuropeptide Y receptor Y1 | P25929 | NPY-Y1 expressing cells, potentiator/agonist activation | activation, % at 3.6 µM | 220,000 compounds, 0.37% hits | AID 1304; in the data active = activation above about 33%, passing the limit was not always enough;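 note: cells stimulated with NPY at EC10 then isoproterenol at EC100; 0% = low agonist plus stimulus and 100% = saturating agonist plus stimulus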
* = called active by the depositor; ? = inconclusive; . = not tested or not shown.

SMILES	NPY2 pot ag	INS promoter inh	Insulin prom up	NPY Y2 blocker	NPY-Y1 antag	NPY-Y1 PAM-ag
COc1ccccc1NS(=O)(=O)c1ccc(/C=C/C(=O)O)cc1	9	.	0.18	.	-6	-6
COc1ccc(C(=O)NN(C)c2nc(-c3ccccc3)nnc2C(F)(F)F)cc1	-1	.	0.93	5	5	2
CC(Sc1nnc(-c2ccc(Cl)cc2Cl)n1Cc1ccccc1)C(=O)Nc1nccs1 (configuration not stated)	-1	5	-0.67	29*	26*	10
O=C(CSc1nnc(Nc2ccccc2)s1)Nc1cccc(S(=O)(=O)N2CCCCC2)c1	9	.	0.7	0	-3	14
Cc1ccccc1C(=O)NC1CCN(C(=O)N2CCOCC2)CC1	-1	75*	.	0	12	1
Cc1cc(=O)[nH]c(SCC(=O)NC2CCCc3ccccc32)n1 (configuration not stated)	6	.	0.31	.	.	-1
Cc1ccnc(NS(=O)(=O)c2ccc(NC(=O)C3COc4ccccc4O3)cc2)n1 (configuration not stated)	-9	36	-0.22	.	0	6
O=C(COC(=O)c1ccc(O)cc1)Nc1ccccc1-c1ccccc1	-2	-67	0.79	6	2	-4
COC(=O)c1cc2occc2n1Cc1nc(-c2ccc(Cl)cc2)oc1C	-10	37	0.2	3	10	-17
COC(=O)C1CC(c2c(OC)cc(OC)cc2OC)=NO1 (configuration not stated)	9	56	.	1	1	5
COc1cc(/C=N/NC(=O)c2ccc(-n3cccc3)cc2)ccc1O	-6	71*	-0.11	2	4	-7
COc1ccccc1-c1ccc(SCc2ccc(F)cc2)nn1	-11	27	0.22	.	10	-8
Cc1ccc(CS(=O)(=O)c2ccc(C(=O)N3CCN(c4ccccn4)CC3)cc2[N+](=O)[O-])cc1	8	.	-0.1	.	20*	-9
CCO/N=C/c1ccc(OC)c(Oc2nc(OC)cc(OC)n2)c1	14	.	-0.26	.	3	15
CC(C)(C)c1nc2ccccc2[nH]1	10	80*	1.4	6	3	-1
O=C(c1ccc(Sc2ccc(F)cc2)c([N+](=O)[O-])c1)N1CCOCC1	2	-70	-0.48	.	1	4
Cc1nnc(SC(C)C(=O)Nc2ccc(Cl)cn2)n1Cc1ccccc1 (configuration not stated)	1	-12	0.09	9	7	-3
Clc1cccc(/C=N/Nc2ncnc3ccccc23)c1	2	.	-0.46	-2	0	15
C[C@@H](C(=O)NCCc1c[nH]c2ccccc12)[C@H]1C[C@]1(C)[C@H](NC(=O)OCc1ccccc1)c1ccccc1	3	-30	-2.8	7	-7	12
Cc1ccc(-c2[nH]nc(N)c2N=Nc2cccc(Cl)c2C)cc1	17	.	0.53	-3	-1	46*
Cc1cc(=O)[nH]c(SCC(=O)NCC2CCCCC2)c1C#N	9	.	0.43	.	5	3
c1ccc(-n2ncc3c(N4CCCCC4)ncnc32)cc1	3	.	1.9	0	-1	-1
CCc1nc(NCCN2CCOCC2)c2oc3ccccc3c2n1	-20	85*	0.29	2	10	-7
C=CCSc1nc(NC)c2sccc2n1	11	80*	-0.75	1	2	14
CCOC(=O)C1C(=O)NC(c2ccccc2)=NC1c1ccc(OC)cc1 (configuration not stated)	-7	-54	-0.33	.	2	12
Cc1ccc2c(c1)c1c(n2CC(O)CNC(C)(C)C)CCCC1 (configuration not stated)	41*	.	-0.37	2	-9	27
CN(C)CCCN(C(=O)c1sc2ccccc2c1Cl)c1nc2c(F)cccc2s1	-20	.	0.14	18*	20*	-39
CCOC(=O)CCNCc1ccc(OC)c(OC)c1	4	.	0.62	.	.	-4
CN(C)S(=O)(=O)Oc1cccc(C(=O)Nc2ccc([N+](=O)[O-])cc2)c1	17	-7	3.4*	.	-9	11

Assay outcomes: PubChem BioAssay, several laboratories
